Experimental data published in ChEMBL document CHEMBL5058577, “EUbOPEN Chemogenomics Library 2 (Multiplex)” (2022).

Tested on: Fibroblast
Assay: Multiplex assay against human fibroblast
Assay type: toxicity, cell-based
Procedure, shortened: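 Per cents of healthy-nucleus cells form the tubulin, mitochondrial-mass and membrane-permeability phenotype values. Live cells were stained at seeding with Hoechst33342, BioTracker Green Microtubule Cytoskeleton Dye, MitoTracker Red and Annexin V Alexa Fluor 680. After compound addition they were imaged on a CQ1 microscope at 37°C and 5% CO2, and CellPathfinder machine-learning gating split them into Hoechst high-intensity objects or normal cells, normal cells into healthy, pyknosed or fragmented nuclei, and pyknosed cells into mitotic or apoptotic.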

[1] = 12 h, 1 µM, compound concentration 1 uM, replicate 1
[2] = 12 h, 1 µM, compound concentration 1 uM, replicate 2
[3] = 12 h, 10 µM, compound concentration 10 uM, replicate 1
[4] = 12 h, 10 µM, compound concentration 10 uM, replicate 2
[5] = 24 h, 1 µM, compound concentration 1 uM, replicate 1
[6] = 24 h, 1 µM, compound concentration 1 uM, replicate 2
[7] = 24 h, 10 µM, compound concentration 10 uM, replicate 1
[8] = 24 h, 10 µM, compound concentration 10 uM, replicate 2
[9] = 48 h, 1 µM, compound concentration 1 uM, replicate 1
[10] = 48 h, 1 µM, compound concentration 1 uM, replicate 2
[11] = 48 h, 10 µM, compound concentration 10 uM, replicate 1
[12] = 48 h, 10 µM, compound concentration 10 uM, replicate 2

## CSc1ccccc1N1CCN(CCCCCC(=O)NC2CCCc3ccccc32)CC1.Cl (stereo not drawn)
[1]
  Population Apoptotic (%): 37%
  Population Fragmented Nuclei (%): 26%
  Population Healthy Nuclei (%): 49%
  Population Hoechst High Intensity Objects (%): 6%
  Population Membrane Permeable-Phenotype (%): 1%
  Population Mitochondria Different-Phenotype (%): 15%
  Population Mitotic Cells (%): 62%
  Population Normal (%): 93%
  Population Pyknosed Nuclei (%): 24%
  Population Tubulin-Different-Phenotype (%): 65%
  Total Cell Count: 126
[2]
  Population Apoptotic (%): 50%
  Population Fragmented Nuclei (%): 32%
  Population Healthy Nuclei (%): 41%
  Population Hoechst High Intensity Objects (%): 2%
  Population Membrane Permeable-Phenotype (%): 9%
  Population Mitochondria Different-Phenotype (%): 7%
  Population Mitotic Cells (%): 50%
  Population Normal (%): 97%
  Population Pyknosed Nuclei (%): 25%
  Population Tubulin-Different-Phenotype (%): 74%
  Total Cell Count: 135
[3]
  Population Apoptotic (%): 58%
  Population Fragmented Nuclei (%): 25%
  Population Healthy Nuclei (%): 57%
  Population Hoechst High Intensity Objects (%): 5%
  Population Membrane Permeable-Phenotype (%): 0%
  Population Mitochondria Different-Phenotype (%): 78%
  Population Mitotic Cells (%): 41%
  Population Normal (%): 94%
  Population Pyknosed Nuclei (%): 17%
  Population Tubulin-Different-Phenotype (%): 95%
  Total Cell Count: 220
[4]
  Population Apoptotic (%): 66%
  Population Fragmented Nuclei (%): 34%
  Population Healthy Nuclei (%): 50%
  Population Mitochondria Different-Phenotype (%): 36%
  Population Mitotic Cells (%): 33%
  Population Pyknosed Nuclei (%): 14%
  Population Tubulin-Different-Phenotype (%): 92%
  Total Cell Count: 242
[5]
  Population Apoptotic (%): 52%
  Population Fragmented Nuclei (%): 29%
  Population Healthy Nuclei (%): 52%
  Population Hoechst High Intensity Objects (%): 6%
  Population Membrane Permeable-Phenotype (%): 0%
  Population Mitochondria Different-Phenotype (%): 21%
  Population Mitotic Cells (%): 47%
  Population Normal (%): 93%
  Population Pyknosed Nuclei (%): 18%
  Population Tubulin-Different-Phenotype (%): 40%
  Total Cell Count: 133
[6]
  Population Apoptotic (%): 37%
  Population Fragmented Nuclei (%): 33%
  Population Healthy Nuclei (%): 43%
  Population Hoechst High Intensity Objects (%): 3%
  Population Membrane Permeable-Phenotype (%): 3%
  Population Mitochondria Different-Phenotype (%): 11%
  Population Mitotic Cells (%): 62%
  Population Normal (%): 96%
  Population Pyknosed Nuclei (%): 23%
  Population Tubulin-Different-Phenotype (%): 64%
  Total Cell Count: 130
[7]
  Population Apoptotic (%): 90%
  Population Fragmented Nuclei (%): 22%
  Population Healthy Nuclei (%): 66%
  Population Hoechst High Intensity Objects (%): 7%
  Population Membrane Permeable-Phenotype (%): 0%
  Population Mitochondria Different-Phenotype (%): 81%
  Population Mitotic Cells (%): 9%
  Population Normal (%): 92%
  Population Pyknosed Nuclei (%): 11%
  Population Tubulin-Different-Phenotype (%): 98%
  Total Cell Count: 211
[8]
  Population Apoptotic (%): 66%
  Population Fragmented Nuclei (%): 33%
  Population Healthy Nuclei (%): 56%
  Population Hoechst High Intensity Objects (%): 3%
  Population Mitochondria Different-Phenotype (%): 51%
  Population Mitotic Cells (%): 33%
  Population Normal (%): 96%
  Population Pyknosed Nuclei (%): 9%
  Population Tubulin-Different-Phenotype (%): 90%
  Total Cell Count: 258
[9]
  Population Apoptotic (%): 61%
  Population Fragmented Nuclei (%): 26%
  Population Healthy Nuclei (%): 56%
  Population Hoechst High Intensity Objects (%): 6%
  Population Membrane Permeable-Phenotype (%): 2%
  Population Mitochondria Different-Phenotype (%): 17%
  Population Mitotic Cells (%): 38%
  Population Normal (%): 93%
  Population Pyknosed Nuclei (%): 17%
  Population Tubulin-Different-Phenotype (%): 69%
  Total Cell Count: 132
[10]
  Population Apoptotic (%): 44%
  Population Fragmented Nuclei (%): 33%
  Population Healthy Nuclei (%): 45%
  Population Hoechst High Intensity Objects (%): 1%
  Population Membrane Permeable-Phenotype (%): 0%
  Population Mitochondria Different-Phenotype (%): 12%
  Population Mitotic Cells (%): 56%
  Population Normal (%): 98%
  Population Pyknosed Nuclei (%): 20%
  Population Tubulin-Different-Phenotype (%): 64%
  Total Cell Count: 124
[11]
  Population Apoptotic (%): 91%
  Population Fragmented Nuclei (%): 25%
  Population Healthy Nuclei (%): 61%
  Population Hoechst High Intensity Objects (%): 8%
  Population Membrane Permeable-Phenotype (%): 0%
  Population Mitochondria Different-Phenotype (%): 82%
  Population Mitotic Cells (%): 8%
  Population Normal (%): 91%
  Population Pyknosed Nuclei (%): 12%
  Population Tubulin-Different-Phenotype (%): 97%
  Total Cell Count: 195
[12]
  Population Apoptotic (%): 68%
  Population Fragmented Nuclei (%): 38%
  Population Healthy Nuclei (%): 53%
  Population Hoechst High Intensity Objects (%): 4%
  Population Membrane Permeable-Phenotype (%): 2%
  Population Mitochondria Different-Phenotype (%): 33%
  Population Mitotic Cells (%): 31%
  Population Normal (%): 95%
  Population Pyknosed Nuclei (%): 8%
  Population Tubulin-Different-Phenotype (%): 83%
  Total Cell Count: 281
